In the library only some 1.6% were active in any assay of this set; here they are far more common.
SENP1 inh: inhibitors of human SENP1 SUMO protease catalytic domain; AID 624204; inhibition, % at 10 µM; hit rate 0.21% among 360,000; recombinant SENP1 catalytic domain, CyPet-SUMO1-YPet FRET cleavage;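 active = inhibition at least 30% at 10 µM, raw YFP signal under a set limit, fluorescence ratio 0.5 to 1.5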;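 also: 0% = enzyme with DMSO and 100% = no enzyme wells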
Target sequence (Q9P0U3 419-644 limits assumed): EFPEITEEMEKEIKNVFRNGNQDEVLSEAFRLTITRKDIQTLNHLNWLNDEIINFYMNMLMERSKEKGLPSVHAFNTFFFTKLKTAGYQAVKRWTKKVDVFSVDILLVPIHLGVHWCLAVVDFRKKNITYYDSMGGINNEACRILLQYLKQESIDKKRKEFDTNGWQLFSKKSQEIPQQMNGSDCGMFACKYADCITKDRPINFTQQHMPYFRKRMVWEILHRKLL
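Test system: recombinant human SENP1 catalytic domain, His6-tagged / Medium: pH 8 Tris buffer with EDTA, NaCl, BME, BSA, NP40, catalase / Also added: SUMO1 FRET substrate flanked by Cypet and Ypet, 25 nM / Times: 50 min reaction at room temperature / Signal: FRET, CFP and YFP emission / Control set: no-enzyme low control and enzyme-plus-DMSO high control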
TPT1 inh: inhibitors of Candida albicans tRNA 2'-phosphotransferase TPT1 | recombinant caTPT1, FP RNA substrate dephosphorylation | inhibition, % at 5 µM | hit rate 0.81% among 300,000 | AID 1962;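 active = inhibition above the mean of all tested compounds plus 3 SD, set per screening campaign, cut at about 24% in these data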;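 also: plate controls were DMSO alone for no effect and ferristatin control at 100 nM for full effect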
CSN deneddyl inh: inhibitors of human CSN-mediated cullin deneddylation | hit rate 0.38% among 360,000 | Purified CSN, SCF-Nedd8-OG deneddylation, fluorescence polarization | Q92905 | inhibition, % at 12.5 µM;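 active = pattern-corrected inhibition above about 35%, with an unprinted fluorescence ratio check between 0.5 and 1.5, limit read from the data, passing the limit was not always enough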;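 also: 0% = enzyme with substrate and 100% = substrate without enzyme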
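Schedule: reaction 90 min, room temperature / Assay system: HEK293T-derived human Csn5 enzyme / Input: Csn5 at 0.24 nM final / Measure: inhibition of Csn5 cleavage, % / Control set: substrate-only high control, full reaction low control / Technique: fluorescence polarization of the substrate / Buffer or medium: Tris/NaCl/DTT buffer, pH 7.5 / Reagent: SCFSkp2-Nedd8OG substrate at 10 nM final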
HNF4A DNA FP: change in binding of human HNF4 alpha to DNA. HNF4a-FITC DNA binding, fluorescence polarization, 1 h. activity change, % at 10 µM. hit rate 0.3% among 360,000; in the data active = activity change above about 30%, passing the limit was not always enough
Rpn11 inh: inhibitors of human proteasome Rpn11. O00487. human 26S proteasome, Ub4-pepOG fluorescence polarization; 20S core pre-blocked with epoxomicin. inhibition, % at 20 µM. hit rate 0.59% among 360,000. AID 588493;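 active = inhibition at 20 µM, scaled to each plate's controls, above about 33%, limit read from the data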
Target sequence (O00487 whole entry, looked up): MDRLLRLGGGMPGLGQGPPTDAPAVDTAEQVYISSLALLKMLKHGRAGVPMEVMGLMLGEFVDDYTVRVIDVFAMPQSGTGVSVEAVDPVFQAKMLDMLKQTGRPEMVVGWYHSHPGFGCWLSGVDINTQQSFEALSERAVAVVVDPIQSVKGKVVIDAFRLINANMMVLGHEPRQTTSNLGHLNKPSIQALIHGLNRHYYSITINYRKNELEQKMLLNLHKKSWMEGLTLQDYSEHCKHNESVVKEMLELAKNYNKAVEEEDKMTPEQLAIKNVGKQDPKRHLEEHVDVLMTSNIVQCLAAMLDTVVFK
An asterisk follows results filed as active; . = no result shown.

SMILES	SENP1 inh	TPT1 inh	CSN deneddyl inh	HNF4A DNA FP	Rpn11 inh
N#CC1=C(N)SC(N)=C(C#N)C1CCc1ccccc1	-25	119*	26	125	.
Cc1cc(-c2ccccc2)nc(Nc2nc3c(C)cccc3c(=O)[nH]2)n1	2	.	14	53*	30
O=C(c1cc(COc2ccc(F)c(F)c2)on1)N1CCN(C/C=C/c2ccccc2)CC1	0	.	2	-2	4
Cc1ccc(Cn2ccc(NC(=O)c3cc(-c4ccc5c(c4)OCO5)on3)n2)cc1	0	.	112*	-2	-2
CC(C)N1C(=O)S/C(=C/c2ccc(Sc3nc4ccccc4[nH]3)o2)C1=O	-64	1	5	88*	7
CC(=O)Oc1cc(C(=O)OCC(=O)NC23CC4CC(CC(C4)C2)C3)cc(OC(C)=O)c1OC(C)=O	1	.	41*	-16	8
COc1ccc(C2=NN(C(=O)c3ccccc3)C(c3ccc(OC)c(OC)c3)C2)c(O)c1 (centres undefined)	1	.	5	1	2
COc1ccc(/C=C/C(=O)OCC(=O)NC2CCCC2)c(OC)c1	1	.	2	1	-8
CN1C(=O)N(CC(=O)Nc2ccc3c(c2)OCO3)C(=O)C12CCCCC2	-4	.	-1	-2	-1
COc1ccc(CNC(=O)C(C)Sc2nc3ccccc3c(=O)n2CC2CCCO2)cc1 (centres undefined)	-1	.	-3	0	-10
CC(=O)OC1(C)C=Cc2ccccc2C1=NS(=O)(=O)c1ccccc1 (centres undefined)	-1	.	-1	-1	0
C#CCCC(=O)c1ccccc1/C=[N+](\[O-])c1ccccc1	-6	.	13	0	64*
Cc1c(CCOC(=O)C23CC4(C)CC(C)(CC(C)(C4)C2)C3)sc[n+]1CC(=O)c1ccccc1	0	1	3	81*	-4
Cc1nc2c(ccc3nc(NC(=O)c4ccc5c(c4)OCCO5)sc32)s1	-3	-3	45*	21	15
O=C(Nc1ccc(C(F)(F)F)cc1)c1ccc(NC(=O)C2CCCO2)cc1 (centres undefined)	2	2	13	23	94*
COc1cc(/C=N/NC(=O)c2ccccc2O)ccc1OCC(=O)Nc1ccccc1	1	4	49*	-3	40
CCCCC1=CC2=CC(=O)C(C)(OC(=O)c3ccc(Cl)nc3)C(=O)C2=CO1 (centres undefined)	.	5	.	.	.
Cc1nnc(NC(=O)c2cc(-c3ccco3)nc3ccccc23)s1	-2	7	41	-21	-4
O=C(CSc1nnc2c(n1)[nH]c1ccccc12)Nc1nncs1	0	-2	2	-2	1
O=S(=O)(c1ccccc1)N1N=C(c2cccs2)CC1c1ccc(F)cc1 (centres undefined)	1	-2	1	3	-11
CCN(CC)C(=O)CSc1nc(-c2ccccc2)ccc1C#N	1	2	0	4	1
Cc1ccc(S(=O)(=O)NC(C(=O)Oc2ccc3ccc(=O)oc3c2)c2ccccc2)cc1 (centres undefined)	-103	1	2	2	-8
Cc1ccc(Cn2ccc(NC(=O)c3cc(-c4ccco4)on3)n2)cc1	-1	7	52*	16	32
Cc1cccc(CS(=O)(=O)c2nnc([C@H](Cc3ccccc3)NC(=O)OC(C)(C)C)o2)c1	7	67*	0	5	10
COC(=O)[C@@]12C[C@@H](CC(=O)N3CCC(c4ccccc4)CC3)C(=O)N(Cc3ccco3)C1=CCC(C)(C)C2	2	.	121*	4	.
SMILES	SENP1 inh	TPT1 inh	CSN deneddyl inh	HNF4A DNA FP	Rpn11 inh
c1ccc2c(CN3CCOCC3)c3ccccc3c(CN3CCOCC3)c2c1	4	-7	-4	32*	-14
COCCNC(=O)c1sc2ncn(CC(=O)N3CCCCC3)c(=O)c2c1C	-4	-7	1	65*	-2
O=C(NCc1ccc(F)cc1)c1cccc2c1C(=O)c1ccc(N3CCC(N4CCCCC4)CC3)cc1S2(=O)=O	-29	.	45*	56	.
C#CCOCCOCCOCCNc1nc(N2CCN(C(=O)CCCCCCCCCCNC(=O)Cn3cc(CCCCCN)nn3)CC2)nc(N2CCN(C(=O)CCCCCCCCCCNC(=O)[C@H](CO)n3cc(CCCCCN)nn3)CC2)n1	-1	-3	22	38*	-9
Nn1c(SCC(=O)Nc2c(F)cc(F)cc2Br)nnc1C1CCCCC1	1	-1	108*	32	-3
O=C1Cc2cc(S(=O)(=O)N3CCNCC3)ccc2N1	-2	.	-2	0	-1
O=C(N/N=C\c1cccnc1)c1cc(-c2ccc(Cl)s2)[nH]n1	1	2	39*	8	27
OC(COCc1ccccc1)CN1CCCC1 (centres undefined)	1	2	37*	4	-1
C#CCOCCOCCOCCNc1nc(N2CCOCC2)nc(N2CCN(C(=O)CCCCCCCCCCNC(=O)[C@H](CO)n3cc(CCCCCN)nn3)CC2)n1	0	-1	-3	-2	-5
CCC(CC)C(=O)c1c[nH]c(C(=O)NCc2ccco2)c1	4	-1	0	1	1
CCOC(=O)c1c(NC(=O)C2COc3ccccc3O2)sc2c1CCN(Cc1ccccc1)C2 (centres undefined)	-29	3	-9	-4	8
CCN(CC)c1ccc(/C=C/c2nc3ccccc3s2)cc1	.	178*	.	.	.
COc1ccc(/C=C2\SC(=S)N(C(Cc3ccccc3)C(=O)O)C2=O)cc1 (centres undefined)	-16	.	-16	0	7
CCNC(=S)N1CCNC(=O)C1CC(=O)OC (centres undefined)	1	1	81*	2	14
CCN(CC)S(=O)(=O)c1ccc(NC(=O)COC(=O)CNC(=O)C2CCCCC2)cc1	1	.	0	-2	-4
C#CCOCCOCCOCCNc1nc(N2CCN(C(=O)C([C@@H](C)O)n3cc([C@@H](N)CCCCN)nn3)CC2)nc(N2CCN(C(=O)[C@H](CO)n3cc([C@@H](N)C(C)C)nn3)CC2)n1 (some centres undefined)	-5	.	25	78*	0
N#CC1=C(N)Nc2ncnn2C1c1ccc([N+](=O)[O-])cc1 (centres undefined)	2	4	1	6	0
O=C1NC(=S)N/C1=C\c1ccc(Oc2ccc(C(F)(F)F)cc2[N+](=O)[O-])c(Cl)c1	1	-1	2	-6	-3
Cc1nn(CC(=O)c2ccccc2Cl)c(C)c1[N+](=O)[O-]	0	0	0	5	2
CC1(C(=O)NCc2cccs2)Cc2c(-c3ccccc3)ccnc2O1 (centres undefined)	-1	.	-3	0	-3
Cc1ccc(CN2CCN(Cc3cnc(N4CCOCC4)s3)CC2CCO)cc1 (centres undefined)	3	-7	0	5	8
CC1(C(=O)NCCC#N)CCN1C(=O)CC(c1ccccc1)c1ccccc1 (centres undefined)	5	.	4	2	-2
CC(=NNC(=S)N1CCN(c2ccccn2)CC1)c1ccccn1	17	.	6	23	42*
CSCCC(NC(=O)c1ccco1)C(=O)NCCc1ccc(Cl)cc1 (centres undefined)	3	.	37*	1	0
O=C(OC1CC2CC1[C@H]1CCCCN1C2=O)N1CCC(c2ccccc2)CC1 (some centres undefined)	-3	.	-4	-1	.
COc1ccccc1C1CC(c2cccc(NS(C)(=O)=O)c2)=NN1S(=O)(=O)c1ccccc1 (centres undefined)	-29	1	22	81*	35
